{
  "source": "ChEMBL document CHEMBL5042469",
  "about": "“Unique Molecular Interaction with the Histone Deacetylase 6 Catalytic Tunnel: Crystallographic and Biological Characterization of a Model Chemotype” (J Med Chem, 2021)",
  "key": {"[1]": {"molecular_target": "T1, Protein deacetylase HDAC6 (Homo sapiens) (UniProt Q9UBN7)", "T1 sequence (whole entry)": "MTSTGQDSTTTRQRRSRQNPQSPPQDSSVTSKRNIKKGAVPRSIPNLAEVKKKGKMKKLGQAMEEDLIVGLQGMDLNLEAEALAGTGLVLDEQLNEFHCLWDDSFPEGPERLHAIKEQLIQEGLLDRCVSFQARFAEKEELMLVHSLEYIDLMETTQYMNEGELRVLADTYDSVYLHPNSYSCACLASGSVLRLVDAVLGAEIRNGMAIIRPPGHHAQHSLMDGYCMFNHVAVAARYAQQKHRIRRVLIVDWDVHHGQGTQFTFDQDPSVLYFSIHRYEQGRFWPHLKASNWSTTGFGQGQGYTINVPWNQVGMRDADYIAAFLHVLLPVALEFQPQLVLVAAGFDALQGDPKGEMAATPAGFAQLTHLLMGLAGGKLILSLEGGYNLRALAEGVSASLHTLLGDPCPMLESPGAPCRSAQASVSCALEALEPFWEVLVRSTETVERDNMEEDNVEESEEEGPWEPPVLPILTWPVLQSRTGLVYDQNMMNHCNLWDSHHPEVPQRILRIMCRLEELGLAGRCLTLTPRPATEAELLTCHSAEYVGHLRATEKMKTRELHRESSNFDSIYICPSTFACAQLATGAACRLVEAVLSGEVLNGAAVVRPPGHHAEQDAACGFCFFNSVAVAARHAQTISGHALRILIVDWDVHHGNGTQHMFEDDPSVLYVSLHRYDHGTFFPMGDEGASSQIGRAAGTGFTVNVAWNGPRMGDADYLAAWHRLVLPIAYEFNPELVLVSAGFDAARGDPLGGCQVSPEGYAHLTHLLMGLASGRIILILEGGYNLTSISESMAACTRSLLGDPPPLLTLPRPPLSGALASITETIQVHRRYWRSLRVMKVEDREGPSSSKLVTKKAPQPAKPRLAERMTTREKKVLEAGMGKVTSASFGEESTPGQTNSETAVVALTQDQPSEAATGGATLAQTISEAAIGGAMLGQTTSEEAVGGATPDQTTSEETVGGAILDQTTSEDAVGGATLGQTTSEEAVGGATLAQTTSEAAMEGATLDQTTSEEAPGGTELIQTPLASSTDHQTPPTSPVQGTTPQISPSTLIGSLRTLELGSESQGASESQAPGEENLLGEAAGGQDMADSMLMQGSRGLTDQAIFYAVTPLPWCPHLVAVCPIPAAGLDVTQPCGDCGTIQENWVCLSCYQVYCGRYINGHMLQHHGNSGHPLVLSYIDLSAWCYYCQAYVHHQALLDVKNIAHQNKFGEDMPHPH", "assay": "Binding affinity to human HDAC6 assessed as residence time by two-step reversible inhibition model"}, "[2]": {"tested_on": "MV4-11", "assay": "Induction of apoptosis in human MV4-11 cells assessed as viable cells at 2 uM incubated for 15 mins by Annexin-V/FITC staining based FACS analysis (reference value: 35.53%)", "assay_type": "functional", "details": "MV4-11, 0.25 h, read-out: Activity", "method_in_brief": "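MV4-11 cells were dosed, then washed twice in cold PBS and resuspended in binding buffer at 1×10^6 cells/mL. Cells were stained with FITC-annexin V and propidium iodide for 15 min in the dark, diluted with binding buffer and analysed by flow cytometry within 1 h. Quadrants: LL viable, LR early apoptotic, UR late apoptotic. Duplicate experiments averaged; DMSO control.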"}},
  "data": [
    {"smiles": "O=C(NO)c1ccc(CN(Cc2cccnc2)S(=O)(=O)c2cc(F)c(F)c(F)c2F)cc1", "values": [
      {"measurement": "TIME", "setting": "[1]", "value": 2.37, "unit": "h"},
      {"measurement": "viability at 2 µM", "setting": "[2]", "value": 9.59, "unit": "%"}
    ]}
  ]
}
